For 7 compounds, activation results are on record in PubChem BioAssay AID651723 (Broad Institute, 2012).

Screen size: about 350,000 compounds; about 740 (0.21%) were called active.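 Rule for the calls: active = every replicate reaching activation of at least 50%, whatever the mean replicate activation; inconclusive = replicates that disagree or another doubt; inactive = the rest.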 Only a selection was taken, and actives are over-represented in it overall.

A short description of this test: compounds raising PGC1a acetylation signal, primary screen, PGC1a modulator project, cell-based, U2OS, AlphaScreen, signal-increasing mode (AID 651723). The conditions noted are these: overnight, at 15.6 µM, stronger effect = higher value. The procedure, abridged: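 System – flag-PGC1a/GCN5 U2OS cells · Quantity – 7000 U2OS cells per well · Signal – AlphaScreen proximity luminescence, anti-acetyl-lysine antibody · Schedule – overnight compound treatment, 37 °C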
(In Alpha technology, singlet oxygen from a donor bead excites a nearby acceptor bead.)
For the compound `O=C(CSC1c2ccccc2-c2ccccc21)N/N=C/c1ccccc1`, the activation is 73% (active).
The value for `COC1C(O)C(C)OC(OC2CCC3(C=O)C(CCC4C3CCC3(C)C(C5=CC(=O)OC5)CCC43O)C2)C1O` (configuration not stated) was -82.1% (inactive); that for `CN(C)CC1Oc2ccccc2OC1(O)c1ccccc1` (configuration not stated) was 249% (active).
Regarding `CCC(C)(O)C(=O)OC1C(=O)OC2CC3C(C)=CC(=O)C(O)C3(C)C3C4(O)OCC23C1C(C)C4O` (configuration not stated), the activation was -80% (inactive).
Turning to `CC(=O)OC1C2(CC3N4C(=O)C5(CO)SSC4(CC31O)C(=O)N5C)OC(C)C(C)(C)C2=O` (configuration not stated), the activation was -60.7% (inactive).
The value for `c1ccc(C(CN2CCCCC2)c2ccccc2)cc1` was -40.7% (inactive); that for `O=C(c1cc(S(=O)(=O)N2CCOCC2)ccc1F)N1CCC2(CC1)OCCO2` was -52.8% (inactive).
